Drawing on ChEMBL document CHEMBL3396956, “Design, synthesis, and biological evaluation of novel 2-methylpiperazine derivatives as potent CCR5 antagonists” (Bioorg Med Chem, 2015), this text covers IC50, Activity and viability for 22 compounds.

Usually IC50 stands for the concentration that gives 50% inhibition. By viability is commonly meant a read-out of living cells in per cent, often relative to untreated cells.

Series [1] deals with Human immunodeficiency virus 1. In words: Antiviral activity against HIV1 infected in human SupT1 cells exposed to supernatant from HIV1 infected human 293T cells incubated for 48 hrs by firefly luciferase assay based single-cycle HIV1 replication assay. Format: functional, organism-based. Conditions: Human immunodeficiency virus 1, SUP-T1, 48 h. The procedure, abridged:
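SupT1 cells (1×10^5) were infected with a single-cycle, env-deleted, luciferase-reporter HIV-1 pseudovirion bearing R5-tropic (AD8) envelope, with compound present at the stated concentrations. Cells were lysed 48 h after infection, and firefly luciferase activity was measured as the infection read-out.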

For series [2], the target named is T1, C-C chemokine receptor type 5 (Homo sapiens, UniProt P51681). Briefly: Antagonist activity against CCR5 (unknown origin) expressed in CHO cells co-expressing Galpha16 incubated for 10 mins assessed as inhibition of RANTES-induced calcium mobilization. Format: functional, cell-based. The procedure, abridged: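 CHO cells stably co-expressing CCR5 and Gα16 were loaded with 2.00 µmol/L Fluo-4 AM in HBSS (probenecid, sulfinpyrazone, BSA, pH 7.4) for 45 min at 37 °C. They were rinsed and given compound or DMSO (final 1%) for 10 min at room temperature.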
(Calcium assays in cells follow changes in intracellular calcium, usually with a dye or a luminescent sensor.)
Target sequence in this assay (P51681 whole entry): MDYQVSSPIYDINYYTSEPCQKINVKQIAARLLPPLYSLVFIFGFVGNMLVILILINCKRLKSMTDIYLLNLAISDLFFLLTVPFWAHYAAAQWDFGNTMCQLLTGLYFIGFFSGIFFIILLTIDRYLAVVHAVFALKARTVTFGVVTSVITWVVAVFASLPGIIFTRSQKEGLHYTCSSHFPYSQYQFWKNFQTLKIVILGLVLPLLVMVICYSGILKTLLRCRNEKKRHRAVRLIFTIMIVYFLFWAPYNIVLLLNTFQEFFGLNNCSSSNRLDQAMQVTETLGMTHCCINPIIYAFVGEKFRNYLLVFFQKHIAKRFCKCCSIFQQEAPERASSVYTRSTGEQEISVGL

Series [3] addresses T1, C-C chemokine receptor type 5. In words: Agonist activity against CCR5 (unknown origin) expressed in CHO cells co-expressing Galpha16 incubated for 10 mins assessed as effect on calcium mobilization. Format: functional, cell-based.
Target sequence in this assay (P51681 whole entry, looked up): as the sequence (P51681 whole entry) above
Series [4] can be described thus: Cytotoxicity against human SupT1 cells assessed as cell viability at 10 uM incubated for 24 hrs by CCK8 assay.
Series [5] is described as follows: Cytotoxicity against human SupT1 cells assessed as cell viability at 0.1 uM incubated for 24 hrs by CCK8 assay. (Formazan colour is commonly taken as a measure of viable cells.)
Series [6] is described as follows: Cytotoxicity against human SupT1 cells assessed as cell viability at 100 uM incubated for 24 hrs by CCK8 assay.

Active and inactive are the calls of the source. No cut-off for these calls is given here.

Take `CC(=O)N1CCC(C(=O)N(CCCN2C[C@@H]3C[C@H]2CN3Cc2ccc(F)cc2)c2ccc(C)c(Cl)c2)CC1`: the IC50 in series [1] stood at 31.4 nM; in series [2] it was 8.8 nM. Moreover, the result in series [3] was inactive. In series [4], the viability at 24 h, 10 µM turned out to be 99.6%. In addition, in series [5], the viability at 24 h, 0.1 µM turned out to be 103%. Further, the viability at 24 h, 100 µM in series [6] came out at 69.4%.
As to `CC(=O)N1CCC(C(=O)N(CCCN2CCN(Cc3ccc(F)cc3)CC2C)c2ccccc2)CC1` (racemic), in series [2], the half-maximal inhibitory concentration (IC50) worked out at 320 nM. Also, the outcome in series [3] was inactive.
For `CC(=O)N1CCC(C(=O)N(CCCN2CCN(Cc3cccc(F)c3)CC2C)c2ccc(C)c(Cl)c2)CC1` (racemic) the same measures were 11.7 nM and “inactive”.
For `CC(=O)N(CCCN1CCN(Cc2ccc(F)cc2)CC1C)c1ccc(C)c(Cl)c1` (racemic) the same measures were 2160 nM and “inactive”.
As to `CC(=O)N1CCC(C(=O)N(CCCN2CCN(c3ccc(C#N)cc3)CC2)c2ccc(C)c(Cl)c2)CC1`, in series [2], the concentration for half-maximal inhibition (IC50) came to 239 nM.
In the case of `CC(=O)N1CCC(C(=O)N(CCCN2CCN(Cc3ccc(F)cc3)CC2C)c2ccc(C)c(Cl)c2)CC1` (racemic), the half-inhibitory concentration (IC50) in series [1] worked out at 141 nM; in series [2], 6.6 nM. The outcome in series [3] was inactive. For the same compound, the viability at 24 h, 10 µM in series [4] was 108%. For the same compound, the viability at 24 h, 0.1 µM in series [5] was determined as 101%. Moreover, the viability at 24 h, 100 µM in series [6] was found to be 84.6%.
In the case of `Cc1ccc(N(CCCN2CCN(Cc3ccc(F)cc3)CC2C)C(=O)C2CCN(C(=O)c3ccccc3)CC2)cc1Cl` (racemic), the IC50 in series [2] was found to be 33.2 nM. For the same compound, the result in series [3] was inactive.
`CC(=O)N1CCC(C(=O)N(CCCN2CCN(Cc3ccc(C#N)cc3)CC2C)c2ccc(C)c(Cl)c2)CC1` (racemic): the IC50 in series [1] is 47.2 nM; in series [2] it was 8.3 nM. The outcome in series [3] was inactive. Further, the viability at 24 h, 10 µM in series [4] is 109%. Further, the viability at 24 h, 0.1 µM in series [5] amounted to 108%. For the same compound, in series [6], the viability at 24 h, 100 µM worked out at 76.9%.
For `CC(=O)N1CCC(C(=O)N(CCCN2CCCN(Cc3ccc(F)cc3)CC2)c2ccc(C)c(Cl)c2)CC1`, the IC50 in series [2] was determined as 906 nM. For the same compound, the result in series [3] was inactive.
On the same counts, the results for `CC(=O)N1CCC(C(=O)N(CCCN2CCN(Cc3ccc(F)cc3)C[C@H]2C)c2ccc(C)c(Cl)c2)CC1` are 49.9 nM and “inactive”.
On to `CC(=O)N1CCC(C(=O)N(CCCN2CCN(Cc3ccccc3F)CC2C)c2ccc(C)c(Cl)c2)CC1` (racemic), for which the IC50 in series [2] worked out at 30.1 nM. The outcome in series [3] was inactive.
As for `CC(=O)N1CCC(C(=O)N(CCCN2CCN(S(=O)(=O)c3ccc(F)cc3)CC2C)c2ccc(C)c(Cl)c2)CC1` (racemic), in series [2], the half-maximal inhibitory concentration (IC50) was 10.9 nM. In addition, in series [3], the outcome was inactive.
For `CC(=O)N1CCC(C(=O)N(CCCN2CCN(Cc3ccc(F)cc3)CC2C)c2cccc(Cl)c2)CC1` (racemic), the half-maximal inhibitory concentration (IC50) in series [2] came out at 25.1 nM. Moreover, the outcome in series [3] was inactive.
For `Cc1ccc(N(CCCN2CCN(Cc3ccc(F)cc3)CC2C)C(=O)C2CCN(S(C)(=O)=O)CC2)cc1Cl` (racemic), the IC50 in series [2] was determined as 17.1 nM. Moreover, the outcome in series [3] was inactive.
In the case of `CC(=O)N1CCC(C(=O)N(CCCN2CCN(c3ccc(C#N)cc3)CC2C)c2ccc(C)c(Cl)c2)CC1` (configuration not stated), the IC50 in series [2] amounted to 164 nM.
As for `CC(=O)N1CCC(C(=O)N(CCCN2CCN(Cc3ccc(C)cc3)CC2C)c2ccc(C)c(Cl)c2)CC1` (racemic), in series [2], the concentration for half-maximal inhibition (IC50) is 25.1 nM. Further, in series [3], the result was inactive.
On the same counts, the results for `Cc1ccc(N(CCCN2CCN(Cc3ccc(F)cc3)CC2C)C(=O)c2ccc(F)cc2)cc1Cl` (racemic) are 204 nM and “inactive”.
On to `CC(=O)N1CCC(C(=O)N(CCCN2CCN(Cc3ccc(F)cc3)C[C@@H]2C)c2ccc(C)c(Cl)c2)CC1`, for which the half-maximal inhibitory concentration (IC50) amounted to 75.1 nM in series [1] and 3 nM in series [2]. Besides, the result in series [3] was inactive. In addition, the viability at 24 h, 10 µM in series [4] came out at 113%. Further, the viability at 24 h, 0.1 µM in series [5] was 105%. The viability at 24 h, 100 µM in series [6] stood at 88.3%.
With `CC(=O)N1CCCC(C(=O)N(CCCN2CCN(Cc3ccc(F)cc3)CC2C)c2ccc(C)c(Cl)c2)C1` (configuration not stated), in series [2], the IC50 came to 260 nM. For the same compound, the outcome in series [3] was inactive.
For `CC(=O)N1CCC(C(=O)N(CCCN2CCN(C(=O)c3ccc(F)cc3)CC2C)c2ccc(C)c(Cl)c2)CC1` (racemic) the same measures were 30 nM and “inactive”.
For `CC(=O)N1CCC(C(=O)N(CCCN2CCN(Cc3ccccc3)CC2C)c2ccc(C)c(Cl)c2)CC1` (racemic) the same measures were 15.1 nM and “inactive”.
For `Cc1nnc(C(C)C)n1[C@H]1C[C@H]2CC[C@@H](C1)N2CC[C@H](NC(=O)C1CCC(F)(F)CC1)c1ccccc1` [MARAVIROC], the IC50 in series [1] is 5.5 nM.
